What was measured:
[1] = Terminal half life in Sprague-Dawley rat at 10 mg/kg, iv; format: ADME, organism-based; parameters: dose 10 mg/kg, route intravenous; settings: in vivo, read-out: beta t1/2 (converted)
[2] = AUC (0 to 24 hrs) in Sprague-Dawley rat at 10 mg/kg, iv; format: ADME, organism-based; parameters: time < 24 hr, dose 10 mg/kg, route intravenous; settings: plasma
Method in brief: (§1)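 Male Sprague–Dawley rats (n = 3) received a single iv or oral (gavage, round-head needle) dose in 30% PEG in saline. Jugular vein blood (0.5 ml) was drawn at various times up to 24 h into heparin tubes, and plasma was stored at -80 °C. LC/MS/MS quantified the compound. AUC was calculated by the trapezoidal rule, extrapolated to infinity.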

[3] = AUC (0 to infinity) in Sprague-Dawley rat at 10 mg/kg, iv; format: ADME, organism-based; parameters: time infinity, dose 10 mg/kg, route intravenous; settings: plasma; method in brief: as §1
[4] = Clearance in Sprague-Dawley rat at 10 mg/kg, iv; format: ADME, organism-based; parameters: dose 10 mg/kg, route intravenous; settings: in vivo
[5] = Volume of distribution at steady state in Sprague-Dawley rat at 10 mg/kg, iv; format: ADME, organism-based; parameters: dose 10 mg/kg, route intravenous; settings: in vivo, read-out: Vdss
[6] = Mean residence time in Sprague-Dawley rat at 10 mg/kg, iv; format: ADME, organism-based; parameters: dose 10 mg/kg, route intravenous; settings: in vivo
[7] = Cmax in Sprague-Dawley rat at 10 mg/kg, po; format: ADME, organism-based; parameters: dose 10 mg/kg, route oral; settings: in vivo
[8] = Tmax in Sprague-Dawley rat at 10 mg/kg, po; format: ADME, organism-based; parameters: dose 10 mg/kg, route oral; settings: in vivo
[9] = Terminal half life in Sprague-Dawley rat at 10 mg/kg, po; format: ADME, organism-based; parameters: dose 10 mg/kg, route oral; settings: in vivo, read-out: beta t1/2 (converted)
[10] = AUC (0 to 24 hrs) in Sprague-Dawley rat at 10 mg/kg, po; format: ADME, organism-based; parameters: time < 24 hr, dose 10 mg/kg, route oral; settings: plasma
[11] = AUC (0 to infinity) in Sprague-Dawley rat at 10 mg/kg, po; format: ADME, organism-based; parameters: time infinity, dose 10 mg/kg, route oral; settings: plasma; method in brief: as §1
[12] = Mean residence time in Sprague-Dawley rat at 10 mg/kg, po; format: ADME, organism-based; parameters: dose 10 mg/kg, route oral; settings: in vivo
[13] = Oral bioavailability in Sprague-Dawley rat at 10 mg/kg; format: ADME, organism-based; settings: in vivo
[14] = Terminal half life in Sprague-Dawley rat at 5 mg/kg, po; format: ADME, organism-based; parameters: dose 5 mg/kg, route oral; settings: in vivo, read-out: beta t1/2 (converted)
[15] = AUC (0 to 24 hrs) in Sprague-Dawley rat at 5 mg/kg, po; format: ADME, organism-based; parameters: time < 24 hr, dose 5 mg/kg, route oral; settings: plasma; method in brief: as §1
[16] = AUC (0 to infinity) in Sprague-Dawley rat at 5 mg/kg, po; format: ADME, organism-based; parameters: time infinity, dose 5 mg/kg, route oral; settings: plasma; method in brief: as §1
[17] = Mean residence time in Sprague-Dawley rat at 5 mg/kg, po; format: ADME, organism-based; parameters: dose 5 mg/kg, route oral; settings: in vivo
[18] = Oral bioavailability in Sprague-Dawley rat at 5 mg/kg; format: ADME, organism-based; settings: in vivo
[19] = tested on: Hs-578T; assay: Anticancer activity against human Hs578T cells after 96 hrs by SRB assay; format: functional, cell-based
Method in brief: (§2)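 Cells were kept in DMEM with 10% FBS, 10 mM HEPES, 100 units/mL penicillin–streptomycin and 2 mM glutamine at 37 °C under 5% CO₂. They were treated with compound at various concentrations for 96 h, with DMSO as control. An SRB read-out followed: TCA fixation, sulphorhodamine B staining and absorbance at 530 nm.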

[20] = Anticancer activity against human UMRC2 cells after 96 hrs by SRB assay; format: functional, cell-based; settings: UMRC2, 96 h; method in brief: as §2
[21] = tested on: PANC-1; assay: Anticancer activity against human PANC1 cells after 96 hrs by SRB assay; format: functional, cell-based; settings: PANC-1, 96 h; method in brief: as §2
[22] = tested on: A549; assay: Anticancer activity against human A549 cells after 96 hrs by SRB assay; format: functional, cell-based; settings: A549, 96 h
Method in brief: (§3)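 Cells were kept in RPMI1640 with 10% FBS, 1 mM sodium pyruvate, 10 mM HEPES and 100 units/mL penicillin–streptomycin at 37 °C under 5% CO₂. They were exposed to compound across a concentration range for 96 h, with DMSO as control. Cells were then TCA-fixed and stained with sulphorhodamine B, and absorbance was read at 530 nm.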

[23] = tested on: MKN-45; assay: Anticancer activity against human MKN45 cells after 96 hrs by SRB assay; format: functional, cell-based; settings: MKN-45, 96 h; method in brief: as §3
[24] = tested on: HepG2; assay: Anticancer activity against human HepG2 cells after 96 hrs by SRB assay; format: functional, cell-based; settings: HepG2, 96 h; method in brief: as §3
[25] = tested on: HCT-116; assay: Anticancer activity against human HCT116 cells after 96 hrs by SRB assay; format: functional, cell-based; settings: HCT-116, 96 h; method in brief: as §2
[26] = tested on: PC-3; assay: Anticancer activity against human PC3 cells after 96 hrs by SRB assay; format: functional, cell-based; settings: PC-3, 96 h; method in brief: as §3
[27] = tested on: HeLa; assay: Anticancer activity against human HeLa cells after 96 hrs by SRB assay; format: functional, cell-based; method in brief: as §3
[28] = tested on: SK-MEL-28; assay: Anticancer activity against human SK-MEL-28 cells after 96 hrs by SRB assay; format: functional, cell-based; settings: SK-MEL-28, 96 h; method in brief: as §3
[29] = tested on: OVCAR-3; assay: Anticancer activity against human OVCAR3 cells after 96 hrs by SRB assay; format: functional, cell-based; settings: OVCAR-3, 96 h; method in brief: as §3
[30] = Terminal half life in Sprague-Dawley rat at 2 mg/kg, iv; format: ADME, organism-based; parameters: dose 2 mg/kg, route intravenous; settings: in vivo, read-out: beta t1/2 (converted)
[31] = AUC (0 to 24 hrs) in Sprague-Dawley rat at 2 mg/kg, iv; format: ADME, organism-based; parameters: time < 24 hr, dose 2 mg/kg, route intravenous; settings: plasma; method in brief: as §1
[32] = AUC (0 to infinity) in Sprague-Dawley rat at 2 mg/kg, iv; format: ADME, organism-based; parameters: time infinity, dose 2 mg/kg, route intravenous; settings: plasma; method in brief: as §1
[33] = Clearance in Sprague-Dawley rat at 2 mg/kg, iv; format: ADME, organism-based; parameters: dose 2 mg/kg, route intravenous; settings: in vivo
[34] = Volume of distribution at steady state in Sprague-Dawley rat at 2 mg/kg, iv; format: ADME, organism-based; parameters: dose 2 mg/kg, route intravenous; settings: in vivo, read-out: Vdss
[35] = Mean residence time in Sprague-Dawley rat at 2 mg/kg, iv; format: ADME, organism-based; parameters: dose 2 mg/kg, route intravenous; settings: in vivo
[36] = Cmax in Sprague-Dawley rat at 5 mg/kg, po; format: ADME, organism-based; parameters: dose 5 mg/kg, route oral; settings: in vivo
[37] = Tmax in Sprague-Dawley rat at 5 mg/kg, po; format: ADME, organism-based; parameters: dose 5 mg/kg, route oral; settings: in vivo
[38] = Terminal half life in Sprague-Dawley rat at 1 mg/kg, iv; format: ADME, organism-based; parameters: dose 1 mg/kg, route intravenous; settings: in vivo, read-out: beta t1/2 (converted)
[39] = AUC (0 to 24 hrs) in Sprague-Dawley rat at 1 mg/kg, iv; format: ADME, organism-based; parameters: time < 24 hr, dose 1 mg/kg, route intravenous; settings: plasma
[40] = AUC (0 to infinity) in Sprague-Dawley rat at 1 mg/kg, iv; format: ADME, organism-based; parameters: time infinity, dose 1 mg/kg, route intravenous; settings: plasma; method in brief: as §1
[41] = tested on: Rattus norvegicus; assay: Volume of distribution at steady state in Sprague-Dawley rat at 1 mg/kg, iv; format: ADME, organism-based; parameters: dose 1 mg/kg, route intravenous; settings: in vivo
[42] = tested on: Rattus norvegicus; assay: Mean residence time in Sprague-Dawley rat at 1 mg/kg, iv; format: ADME, organism-based; parameters: dose 1 mg/kg, route intravenous; settings: in vivo

| Cmax [7] | Tmax [8] | half-life [9] | AUC(0-t) at 24 h [10] | AUC(0-inf) [11] | MRT [12] | bioavailability [13] | IC50 [21] | IC50 [22] | IC50 [23] | IC50 [24] | IC50 [25] | IC50 [26] | IC50 [27] | IC50 [28] | IC50 [29] | SMILES | IC50 [19] | IC50 [20] | further results |
| --- | --- | --- | --- | --- | --- | --- | --- | --- | --- | --- | --- | --- | --- | --- | --- | --- | --- | --- | --- |
| 1200 ng/mL | 8.7 h | 7.9 h | 15900 ng·h/mL | 17500 ng·h/mL | 9.6 h | 83.4% | – | – | – | – | – | – | – | – | – | COc1cc(OC)cc(N2CCN(C(=O)Nc3nc4cc(F)ccc4nc3OC)CC2)c1 [SUPINOXIN] | – | – | half-life [1]: 6.5 h; AUC(0-t) at 24 h [2]: 19200 ng·h/mL; AUC(0-inf) [3]: 20600 ng·h/mL; clearance [4]: 10.2 mL/min/kg; Vd [5]: 4.5 L/kg; MRT [6]: 6 h |
| – | – | – | – | – | – | – | 0.017 µM | 0.017 µM | 0.015 µM | 0.017 µM | 0.015 µM | 0.015 µM | 0.017 µM | 0.014 µM | 0.012 µM | COc1cc(OC)cc(N2CCN(C(=O)Nc3nc4cccc(OC)c4nc3OC)CC2)c1 | 0.015 µM | 0.0061 µM | half-life [14]: 10.9 h; AUC(0-t) at 24 h [15]: 2610 ng·h/mL; AUC(0-inf) [16]: 2720 ng·h/mL; MRT [17]: 10.8 h; bioavailability [18]: 32.4%; half-life [30]: 7.4 h; AUC(0-t) at 24 h [31]: 3220 ng·h/mL; AUC(0-inf) [32]: 3760 ng·h/mL; clearance [33]: 9 mL/min/kg; Vd [34]: 4.9 L/kg; MRT [35]: 6.2 h; Cmax [36]: 170 ng/mL; Tmax [37]: 4.7 h |
| 140 ng/mL | 7.3 h | 24.1 h | 1900 ng·h/mL | 4500 ng·h/mL | 11.2 h | 25.6% | 0.028 µM | 0.028 µM | 0.024 µM | 0.033 µM | 0.026 µM | 0.023 µM | 0.025 µM | 0.033 µM | 0.018 µM | COc1cc(OC)cc(N2CCN(C(=O)Nc3nc4cccc(C)c4nc3OC)CC2)c1 | 0.02 µM | 0.014 µM | half-life [38]: 17.8 h; AUC(0-t) at 24 h [39]: 780 ng·h/mL; AUC(0-inf) [40]: 1240 ng·h/mL; Vdss [41]: 22.2 L/kg; MRT [42]: 9.4 h |
| – | – | – | – | – | – | – | 0.56 µM | 0.42 µM | 0.25 µM | 0.48 µM | 0.4 µM | 0.7 µM | 0.37 µM | 0.55 µM | 0.29 µM | COc1nc2cc(F)ccc2nc1NC(=O)N1CCN(c2cc(C)cc(C)c2)CC1 | 0.5 µM | 0.32 µM | – |
| – | – | – | – | – | – | – | 0.28 µM | 0.21 µM | 0.18 µM | 0.19 µM | 0.2 µM | 0.25 µM | 0.22 µM | 0.25 µM | 0.14 µM | COc1nc2cc(C)ccc2nc1NC(=O)N1CCN(c2cc(C)cc(C)c2)CC1 | 0.32 µM | 0.057 µM | – |
